The RNAGym collection of RNA variant scans (doi:10.1126/science.aae0568)
Fewer inactive variants are shown than the library holds.

B1: tRNA (parent)
chain: GUUCCGUUGGCGUAAUGGUAACGCGUCUCCCUCCUAAGGAGAAGACUGCGGGUUCGAGUCCCGUACGGAACG

Variants of: B1
Assay: yeast fitness relative to wild type (ratio to wild type); higher = fitter; tRNA-Arg(CCU), competitive growth, 37 C, YPD
In short: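 Genotype frequency changes were the basis for Darwinian fitness relative to wild type. The frequencies came from 100-nucleotide paired-end sequencing of gene amplicons from the start population and each end population of pooled yeast strains with tRNA-Arg(CCU) gene variants at the native locus. Competition ran in YPD at 37°C for 24 hours in six replicates, genotypes needed ≥ 100 starting reads, and estimates < 0.5 were set to 0.5.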

Row | Variant | yeast fitness
1 | C22G C30G C55A | ≤ 0.5
2 | C22G U26A | 1.08
3 | C22G C24A G38A | 0.544
4 | C22G C27G C31G | 0.571
5 | C22U C29U A40C | 0.667
6 | C22G G52A | 0.772
7 | C22G C34A G67U | ≤ 0.5
8 | C22U C33G G58C | 0.525
9 | C22G C24G A45C G63C | 0.563
10 | C22G A45U | 0.712
11 | C22G G50C A57G | ≤ 0.5
12 | C22U A65G G68C | 0.534
13 | C22U C34U G39A G44A G58C A65C | ≤ 0.5
14 | C22U A43C C46A | 0.626
15 | C22U A40U A43U C46U C55U A65U | ≤ 0.5
16 | C22G C27U C62A A65G | ≤ 0.5
17 | C22G U32C G67A | 0.564
18 | C22U C24U C27U C31U C62U | ≤ 0.5
19 | C22G G39A G67C | 0.526
20 | C22U C29G A36U G41C A45C C49U U54C C61U | ≤ 0.5
21 | C22U A57G C60A | ≤ 0.5
22 | C22G A45U G48C C49G | ≤ 0.5
23 | C22G U47A A70C | ≤ 0.5
24 | C22G U64G | 0.8

Row | Variant | yeast fitness
25 | C22G C27G C31G C49U C61G A69U | 0.534
26 | C22U G23C G52C | ≤ 0.5
27 | C22U C24A A70U | ≤ 0.5
28 | C22G U32A | 0.71
29 | C22U C34A G56C A57U | ≤ 0.5
30 | C22U A40U A43U | ≤ 0.5
31 | C22G U28C C29A A42C | ≤ 0.5
32 | C22G C27G U59C C62U G68U | 0.529
33 | C22G C29G C46U G63A A70U | ≤ 0.5
34 | C22G C24A G38A G67A | 0.531
35 | C22G G25A G41C A57U | ≤ 0.5
36 | C22U A42G C55G A70U | 0.556
37 | C22G A45G C49U A70U | ≤ 0.5
38 | C22G G48C G67C | ≤ 0.5
39 | C22U C49U | 0.816
40 | C22U A40C A70U | 0.545
41 | C22U C30G C49U | ≤ 0.5
42 | C22G U35C | 0.8
43 | C22G C49G C66A | ≤ 0.5
44 | C22G C24A G38A G44C U59A | ≤ 0.5
45 | C22U C30G A36U C46G | ≤ 0.5
46 | C22U C24U G51C | ≤ 0.5
47 | C22U G25A U26G C62U A65U | 0.51
48 | C22G C49G C62G | ≤ 0.5

Row | Variant | yeast fitness
49 | C22U A40G | 0.834
50 | C22G C34A A36U A42C C46G | ≤ 0.5
51 | C22U C31G G38A U47A | ≤ 0.5
52 | C22G U54A U59A C61U | ≤ 0.5
53 | C22U C30U C33U A45C C66U | ≤ 0.5
54 | C22U A42U G44U G63A | 0.608
55 | C22U C61U | 0.72
56 | C22G C30U U54C | 0.554
57 | C22G C31G C49U U54G | 0.568
58 | C22U A42U C49G | ≤ 0.5
59 | C22G C34A G58A C66A | ≤ 0.5
60 | C22G C27G C29G C34A A43U | ≤ 0.5
61 | C22G C66U | 0.896
62 | C22U A36C A45C C55G C62A G68A | ≤ 0.5
63 | C22U A36G G51C A65C | 0.6
64 | C22G U28A A40U A57U | 0.657
65 | C22U C24G U47C C61A | ≤ 0.5
66 | C22U C27G C31U G68A | ≤ 0.5
67 | C22U A40U U47C | 0.544
68 | C22U C31A C34U A36C A45C C61U U64A | ≤ 0.5
69 | C22G C33G A36U | ≤ 0.5
70 | C22U A36C A69C | ≤ 0.5
71 | C22U G48A A69C | 0.741
72 | C22G C24G C55G | ≤ 0.5

Row | Variant | yeast fitness
73 | C22U G48A A65U | 0.773
74 | C22G C31G C66U | 0.64
75 | C22U C27U C33G G44C | ≤ 0.5
76 | C22G C29G G41C | ≤ 0.5
77 | C22U C27U U54G | ≤ 0.5
78 | C22U G25A G67C | 0.535
79 | C22G G50A | 0.837
80 | C22U G51A | 0.804
81 | C22U C46U G50C C55U A57U C62G A70U | ≤ 0.5
82 | C22G G58A | 1.07
83 | C22G C30G C33G A37U C61G | 0.683
84 | C22U C31G U64A C66A | ≤ 0.5
85 | C22G C27U U35C G39C A42C G48A | ≤ 0.5
86 | C22G C29G G68C | ≤ 0.5
87 | C22G U28C U47A | ≤ 0.5
88 | C22U C29A C55G A65U G67A | 0.578
89 | C22U A36C A65G | 0.564
90 | C22G C27G C31G C49A G52A | ≤ 0.5
91 | C22G U47G C66U A69C | ≤ 0.5
92 | C22G G25C U35C A37G A65U | ≤ 0.5
93 | C22G C33G | 0.685
94 | C22U G23A U54G A57U | ≤ 0.5
95 | C22U C30G C61U A65C C66U | ≤ 0.5
96 | C22U C31U A45U C55U A70U | ≤ 0.5

Row | Variant | yeast fitness
97 | C22G C55U U59A A65C | ≤ 0.5
98 | C22G C29A U53A C66U | ≤ 0.5
99 | C22G G44C C55U | 0.564
100 | C22G C34A A36U | 0.656
101 | C22G C29A | 0.662
102 | C22G G25C U26C C27G A40G | ≤ 0.5
103 | C22U C30U A37G | 0.526
104 | C22U A40G A43U C46G C49G C62U | 0.531
105 | C22G C27G | 0.597
106 | C22G U26A C29G A70U | 0.591
107 | C22U A69C | 0.876
108 | C22G C31G G67A | 0.615
109 | C22G C34U | 0.696
110 | C22U C60G | 0.688
111 | C22U G38C C46U C66G | ≤ 0.5
112 | C22U C24A A42G | ≤ 0.5
113 | C22U C62G A69U | 0.586
114 | C22G G41A A43C G51C C66U G67U | ≤ 0.5
115 | C22G C27G U59C C61U C62U G68U | ≤ 0.5
116 | C22U C29U G41A G48A C62A | 0.611
117 | C22G C31G C62U G68C | ≤ 0.5
118 | C22G U32C U54A A65G | ≤ 0.5
119 | C22G C34U A43C A69U | ≤ 0.5
120 | C22G G25C A37G | ≤ 0.5

Row | Variant | yeast fitness
121 | C22G U35C A57C | 0.61
122 | C22G U47A G52A | ≤ 0.5
123 | C22U C24G C30G | ≤ 0.5
124 | C22G C60A | 0.679
125 | C22G C27G C31G C61G A69U | 0.62
126 | C22G C31U C49U C61A | ≤ 0.5
127 | C22U A57G A70U | 0.591
128 | C22G C31G C49U | 0.605
129 | C22G G44C A70C | 0.553
130 | C22G C49G G68C | 0.529
131 | C22G C49U C62G | 0.558
132 | C22U C27G U28G U59C | ≤ 0.5
133 | C22G C29A A45U | 0.615
134 | C22U C29A | 0.543
135 | C22U C60U C61A | ≤ 0.5
136 | C22U C30A C34U G38C | ≤ 0.5
137 | C22G C55U | 0.739
138 | C22G C31U C61G | 0.614
139 | C22G G23C A42U C62A | ≤ 0.5
140 | C22U A70C | 0.859
141 | C22G A45C C61U A65G | ≤ 0.5
142 | C22G A45C G52C A57U | 0.549
143 | C22G G68A | 0.813
144 | C22U A45G | 0.747

Row | Variant | yeast fitness
145 | C22U A45U C62U | 0.671
146 | C22U C30A A40U A43U | ≤ 0.5
147 | C22U A42U G51C C62U | ≤ 0.5
148 | C22G U32C A43G G52A C61G | ≤ 0.5
149 | C22U C46G C49A C60A A70C | ≤ 0.5
150 | C22U A40G A43U C46G C49G A70G | ≤ 0.5
151 | C22G C31U U64C | 0.748
152 | C22G C29A G63A | 0.553
153 | C22G C24U A43C A70U | ≤ 0.5
154 | C22G G23C C27A U28C C60A | ≤ 0.5
155 | C22G C34A A42G C66A | ≤ 0.5
156 | C22G U28A C31G G39A C55A G68C | ≤ 0.5
157 | C22G G41A G48C G68C | ≤ 0.5
158 | C22U C46A G58C C66U | ≤ 0.5
159 | C22U C33G A42C C49G G58C C62G | ≤ 0.5
160 | C22G G48C A69C | 0.589
161 | C22G C31A A43G A69U | ≤ 0.5
162 | C22U C49G U53A | 0.558
163 | C22U A42C A57C | ≤ 0.5
164 | C22G C24A C27U U59A | ≤ 0.5
165 | C22G C31G C61U | 0.587
166 | C22U C30U A57G | ≤ 0.5
167 | C22G C31U U53A | ≤ 0.5
